Test results taken from ChEMBL document CHEMBL3046215, “Aliphatic ketones from Ruta chalepensis (Rutaceae) induce paralysis on root knot nematodes” (J Agric Food Chem, 2011).
Values after ≈ are worked out from the molar mass of the structure shown.

Columns and labels:
Format in all cases: functional, organism-based
Meloidogyne javanica [1] = experiment: Nematicidal activity against second-stage juvenile Meloidogyne javanica (root-knot nematode) assessed as paralysis measured after 1 day; conditions: 24 h
In short: (§1)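 Compounds diluted from ethanol stocks into water with Tween 20 (final ≤1% ethanol, ≤0.3% Tween). Motile vs paralyzed scored microscopically; Schneider-Orelli correction for water-control paralysis; EC50 by log-logistic regression; six replicates, two experiments.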

Meloidogyne javanica [2] = experiment: Nematicidal activity against second-stage juvenile Meloidogyne javanica (root-knot nematode) assessed as paralysis measured after 1 hr; in short: as §1
Meloidogyne incognita [3] = experiment: Nematicidal activity against second-stage juvenile Meloidogyne incognita (root-knot nematode) assessed as paralysis measured after 1 day; conditions: 24 h; in short: as §1
Meloidogyne incognita [4] = experiment: Nematicidal activity against second-stage juvenile Meloidogyne incognita (root-knot nematode) assessed as paralysis measured after 1 hr; in short: as §1

| Structure (SMILES) | EC50 (Meloidogyne javanica [1]) [µg/mL] | EC50 (Meloidogyne javanica [2]) [µg/mL] | EC50 (Meloidogyne incognita [3]) [µg/mL] | EC50 (Meloidogyne incognita [4]) [µg/mL] |
| --- | --- | --- | --- | --- |
| CCCCCCCCC(C)=O [2-DECANONE] | 55.9 (≈ 358 µM) | > 500 | 55.6 (≈ 356 µM) | 235 (≈ 1500 µM) |
| CCCCCCCCCCC(C)=O [2-DODECANONE] | 59.9 (≈ 325 µM) | > 500 | 33.8 (≈ 183 µM) | > 500 |
| CCCCCCCC(C)O (stereo not drawn) [2-NONANOL] | 137 (≈ 950 µM) | 178 (≈ 1230 µM) | 108 (≈ 746 µM) | 130 (≈ 899 µM) |
| CCCCCCCC(C)=O [2-NONANONE] | 119 (≈ 837 µM) | 357 (≈ 2510 µM) | 118 (≈ 832 µM) | 279 (≈ 1960 µM) |
| CCCCCCCCCCCC(C)=O [2-TRIDECANONE] | 200 (≈ 1010 µM) | > 500 | 204 (≈ 1030 µM) | > 500 |
| CCCCCCCCCC(C)=O [METHYL NONYL KETONE] | 22.5 (≈ 132 µM) | > 500 | 20.6 (≈ 121 µM) | > 500 |
| CCCCCCCCOC(C)=O [OCTYL ACETATE] | 61.4 | 111 | 37.3 | 61.6 |
